In brackets after ≈: the same amount, converted by molar mass. Activity calls are given as the source filed them. No cut-off for these calls is given here.
Tests used:
Escherichia coli = assay: Antibacterial activity against Escherichia coli ATCC 25922 after 16 to 20 hrs by two fold serial dilution method; type: functional
Procedure, shortened: (§1)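 MIC as lowest concentration giving complete inhibition of growth after 20 h; at least three independent experiments, each in duplicate.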

Pseudomonas aeruginosa = assay: Antibacterial activity against Pseudomonas aeruginosa ATCC 27853 after 16 to 20 hrs by two fold serial dilution method; type: functional; procedure, shortened: as §1
Klebsiella pneumoniae = assay: Antibacterial activity against Klebsiella pneumoniae ATCC 13383 after 16 to 20 hrs by two fold serial dilution method; type: functional; procedure, shortened: as §1
Staphylococcus aureus [1] = assay: Antibacterial activity against methicillin-resistant Staphylococcus aureus ATCC 33591 after 16 to 20 hrs by two fold serial dilution method; type: functional
Procedure, shortened: (§2)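 Broth MIC: the lowest concentration giving complete growth inhibition after 20 h. Run at least three times, in duplicate each time.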

[2] = test system: Staphylococcus epidermidis; assay: Antibacterial activity against methicillin-resistant Staphylococcus epidermidis RP62A after 16 to 20 hrs by two fold serial dilution method; type: functional; procedure, shortened: as §2
Enterococcus faecalis = assay: Antibacterial activity against vancomycin resistant Enterococcus faecalis ATCC 700802 after 16 to 20 hrs by two fold serial dilution method; type: functional; procedure, shortened: as §2
[3] = Hemolytic activity in human RBC after 1 hr; type: ADME, cell-based, Erythrocyte; conditions: human red blood cells
Procedure, shortened: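 Fresh K2EDTA human RBCs, PBS-washed, as 5% v/v suspension mixed 1:1 with compound dilutions, 37 °C for 1 h. Supernatant after centrifugation diluted in PBS, A540 read. % hemolysis relative to 2% Triton X-100 (positive) and PBS (negative). At least three runs, each in duplicate.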

[4] = Cytotoxicity against human HK2 cells assessed as cell viability at 25 ug/ml after 24 hrs by MTT assay; type: toxicity, cell-based; conditions: hk-2, 24 h
Procedure, shortened: (§3)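 Cells seeded at 5×10^4 per well and left 12 h, then exposed 24 h to compound at 100, 50, 25, 12.5 or 6.25 μg/mL diluted in medium. Medium replaced, MTT added for 4 h, solubilized 12 h at 37 °C, A550 read; viability % = (A − Ablank)/(Acontrol − Ablank) × 100. Run at least three times.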

[5] = Cytotoxicity against human K562 cells assessed as cell viability at 25 ug/ml after 24 hrs by MTT assay; type: toxicity, cell-based; conditions: k562, 24 h; procedure, shortened: as §3
Staphylococcus aureus [6] = assay: Bactericidal activity against methicillin-resistant Staphylococcus aureus ATCC 33591 assessed as disruption of bacterial membrane at 25 ug/ml after 2 hrs by DAPI staining based fluorescence microscopy; type: functional
Procedure, shortened: (§4)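 Mid-log MRSA was exposed to compound at 37 °C for 2 h, pelleted and washed three times in PBS. Cells were stained sequentially with PI (5 µg/mL) and DAPI (10 µg/mL), 15 min each on ice in the dark. Imaged with a 100× oil objective; DAPI channel 460 nm, PI channel 620 nm.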

Staphylococcus aureus [7] = assay: Bactericidal activity against methicillin-resistant Staphylococcus aureus ATCC 33591 assessed as disruption of bacterial membrane at 25 ug/ml after 2 hrs by propidium iodide staining based fluorescence microscopy; type: functional; procedure, shortened: as §4
Staphylococcus aureus [8] = assay: Bactericidal activity against methicillin-resistant Staphylococcus aureus ATCC 33591 for 10 mins to 2 hrs by time kill assay; type: functional
Procedure, shortened: (§5)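 MRSA grown to mid-log in TSB was diluted to 10^6 CFU/mL. […] Samples were diluted 10^2–10^4-fold and plated on TSB agar. CFU were counted after overnight incubation at 37 °C and plotted against time.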

Staphylococcus aureus [9] = assay: Bactericidal activity against methicillin-resistant Staphylococcus aureus ATCC 33591 at 25 to 50 ug/ml for 10 mins to 2 hrs by time kill assay; type: functional; procedure, shortened: as §5
Staphylococcus aureus [10] = assay: Antibacterial activity against methicillin-resistant Staphylococcus aureus ATCC 33591 at 0.5 times MIC after 14 passages; type: functional
Procedure, shortened: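 Resistance passaging: the starting MIC was measured as in the MIC assay. Bacteria from the 1/2 MIC well seeded the next day's assay. Repeated daily for 14 passages.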

Molecule	MIC (Escherichia coli) [µg/mL]	MIC (Pseudomonas aeruginosa) [µg/mL]	MIC (Klebsiella pneumoniae) [µg/mL]	MIC (Staphylococcus aureus [1]) [µg/mL]	MIC [2] [µg/mL]	MIC (Enterococcus faecalis) [µg/mL]	HC50 at 1 h [3] [µg/mL]	Activity [4]	Activity [5]	Activity (Staphylococcus aureus [6])	Activity (Staphylococcus aureus [7])	Activity (Staphylococcus aureus [8])	Activity (Staphylococcus aureus [9])	Activity (Staphylococcus aureus [10])
NCCCC[C@H](N)C(=O)N[C@@H](Cc1ccccc1)CN(CC(=O)NCc1cccc2ccccc12)C(=O)c1ccc2ccccc2c1	25 (≈ 39.7 µM)	12.5 (≈ 19.8 µM)	25 (≈ 39.7 µM)	25 (≈ 39.7 µM)	12.5 (≈ 19.8 µM)	25 (≈ 39.7 µM)	290	Non-Toxic	Non-Toxic					
NCCCC[C@H](NC(=O)[C@@H](N)CCCN)C(=O)N[C@@H](Cc1ccccc1)CN(CC(=O)NCC12CC3CC(CC(C3)C1)C2)C(=O)CC12CC3CC(CC(C3)C1)C2	6.25 (≈ 8.07 µM)	6.25 (≈ 8.07 µM)	> 25	3.12 (≈ 4.03 µM)	3.12 (≈ 4.03 µM)	6.25 (≈ 8.07 µM)	200	Non-Toxic	Non-Toxic					
NCCCC[C@@H](CN(CC(=O)NCc1cccc2ccccc12)C(=O)CC12CC3CC(CC(C3)C1)C2)NC(=O)[C@@H](N)CCCCN	> 50	> 50	> 50	> 50	> 50	> 50								
N=C(N)NCCC[C@H](N)C(=O)N[C@@H](CCCCN)C(=O)N[C@@H](Cc1ccccc1)CN(CC(=O)NCC12CC3CC(CC(C3)C1)C2)C(=O)CC12CC3CC(CC(C3)C1)C2	6.25 (≈ 7.66 µM)	6.25 (≈ 7.66 µM)	> 25	3.12 (≈ 3.82 µM)	3.12 (≈ 3.82 µM)	6.25 (≈ 7.66 µM)	250	Non-Toxic	Non-Toxic					
NCCCC[C@@H](CN(CC(=O)NCc1cccc2ccccc12)C(=O)CCCN)NC(=O)c1ccc2ccccc2c1	> 50	> 50	> 50	25 (≈ 44 µM)	25 (≈ 44 µM)	25 (≈ 44 µM)								
NCCCC[C@H](N)C(=O)N[C@@H](Cc1ccccc1)CN(CC(=O)NCc1ccc(C(F)(F)F)cc1)C(=O)CC12CC3CC(CC(C3)C1)C2	6.25 (≈ 9.33 µM)	12.5 (≈ 18.7 µM)	6.25 (≈ 9.33 µM)	6.25 (≈ 9.33 µM)	3.12 (≈ 4.66 µM)	6.25 (≈ 9.33 µM)	200	Non-Toxic	Non-Toxic					
NCCCC[C@H](N)C(=O)N[C@@H](Cc1ccccc1)CN(CC(=O)NCc1ccc(-c2ccccc2)cc1)C(=O)CC12CC3CC(CC(C3)C1)C2	6.25 (≈ 9.22 µM)	12.5 (≈ 18.4 µM)	12.5 (≈ 18.4 µM)	6.25 (≈ 9.22 µM)	6.25 (≈ 9.22 µM)	6.25 (≈ 9.22 µM)	160	Non-Toxic	Non-Toxic					
NCCCC[C@H](NC(=O)[C@@H](N)CCCCN)C(=O)N[C@@H](Cc1ccccc1)CN(CC(=O)NCC12CC3CC(CC(C3)C1)C2)C(=O)CC12CC3CC(CC(C3)C1)C2	6.25 (≈ 7.93 µM)	6.25 (≈ 7.93 µM)	> 25	1.56 (≈ 1.98 µM)	3.12 (≈ 3.96 µM)	6.25 (≈ 7.93 µM)	280	Non-Toxic	Non-Toxic	Active	Active	Dose-dependent effect	Active	Active
CC(C)(C)c1ccc(CNC(=O)CN(C[C@H](Cc2ccccc2)NC(=O)[C@@H](N)CCCCN)C(=O)CC23CC4CC(CC(C4)C2)C3)cc1	6.25 (≈ 9.5 µM)	6.25 (≈ 9.5 µM)	6.25 (≈ 9.5 µM)	6.25 (≈ 9.5 µM)	3.12 (≈ 4.74 µM)	6.25 (≈ 9.5 µM)	120	Non-Toxic	Non-Toxic					
NCCCC[C@@H](CN(CC(=O)NCc1cccc2ccccc12)C(=O)c1ccc2ccccc2c1)NC(=O)[C@@H](N)CCCCN	> 50	> 50	> 50	> 50	> 50	> 50								
NCCCC[C@H](N)C(=O)N[C@@H](Cc1ccccc1)CN(CC(=O)NCc1cccc2ccccc12)C(=O)CC12CC3CC(CC(C3)C1)C2	12.5 (≈ 19.2 µM)	6.12 (≈ 9.39 µM)	12.5 (≈ 19.2 µM)	6.25 (≈ 9.59 µM)	6.25 (≈ 9.59 µM)	12.5 (≈ 19.2 µM)	225	Non-Toxic	Non-Toxic					
NCCCC[C@H](N)CN(CC(=O)NCc1cccc2ccccc12)C(=O)c1ccc2ccccc2c1	25 (≈ 51.8 µM)	6 (≈ 12.4 µM)	25 (≈ 51.8 µM)	25 (≈ 51.8 µM)	25 (≈ 51.8 µM)	25 (≈ 51.8 µM)								
NCCCC[C@H](N)C(=O)N[C@@H](Cc1ccccc1)CN(CC(=O)N(Cc1ccccc1)Cc1ccccc1)C(=O)CC12CC3CC(CC(C3)C1)C2	6.25 (≈ 9.03 µM)	25 (≈ 36.1 µM)	12.5 (≈ 18.1 µM)	6.25 (≈ 9.03 µM)	6.25 (≈ 9.03 µM)	6.25 (≈ 9.03 µM)	180	Non-Toxic	Non-Toxic					
COLISTIN	0.5	1	0.5	> 50	> 50	> 50								
CCCCCCCCCC(=O)N[C@@H](Cc1c[nH]c2ccccc12)C(=O)N[C@@H](CC(N)=O)C(=O)N[C@@H](CC(=O)O)C(=O)N[C@@H]1C(=O)NCC(=O)N[C@@H](CCCN)C(=O)N[C@@H](CC(=O)O)C(=O)N[C@H](C)C(=O)N[C@@H](CC(=O)O)C(=O)NCC(=O)N[C@H](CO)C(=O)N[C@@H]([C@H](C)CC(=O)O)C(=O)N[C@@H](CC(=O)c2ccccc2N)C(=O)O[C@@H]1C [DAPTOMYCIN]	> 50	> 50	> 50	0.5 (≈ 0.309 µM)	0.5 (≈ 0.309 µM)	1 (≈ 0.617 µM)								
NCCCC[C@H](N)C(=O)N[C@@H](Cc1ccccc1)CN(CC(=O)NCc1cc(C(F)(F)F)cc(C(F)(F)F)c1)C(=O)CC12CC3CC(CC(C3)C1)C2	3.12 (≈ 4.23 µM)	6.25 (≈ 8.47 µM)	6.25 (≈ 8.47 µM)	3.12 (≈ 4.23 µM)	3.12 (≈ 4.23 µM)	6.25 (≈ 8.47 µM)	210	Non-Toxic	Non-Toxic					
